Experiment [1] can be described thus: bacterial growth inhibition with EDDHA chelator – absorbance 405 nm, dry powder, set 3, pyoverdine/PvdQ inhibitor project, dose response (AID 624020). Particulars: P. aeruginosa growth + EDDHA, pyoverdine absorbance 405 nm; at 50 µM (top of the series). In a few lines: (§1)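 Test system: Pseudomonas aeruginosa strain ATCC 15692, whole bacteria / Buffer or medium: succinate M9 medium, pH 7.0, with 2 µM iron chelator EDDHA / Reagent: EDDHA, 2 µM final / Doses: threefold compound dilution series from 10 mM stock / Times: Bacteria-compound culture for 24–30 h at 37 °C, humidified / Technique: pyoverdine absorbance, 405 nm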

In experiment [2] the test system is P. aeruginosa growth + EDDHA, pyoverdine absorbance 405 nm. The description is as above. A digest of the protocol:
as §1

The source made the active and inactive calls.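 The calls were made as follows: active = fitted curve reaching 35% inhibition at both 405 and 600 nm absorbance, in duplicate, within twice the top valid dose; inactive = the rest, including signal rising instead of falling.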 Some results are limits rather than exact numbers.

As to `N#CC(c1cccc(Cl)n1)c1ccc(Cl)cc1Cl` (centres undefined), in experiment [1], the activity change, negative = inhibition is 0.286% (inactive). As for `N#CC(c1cccc(C(F)(F)F)n1)c1ccccc1OC(F)(F)F` (centres undefined), the activity change, negative = inhibition in experiment [1] is 7.17% (inactive). On the same count and under the same terms, then `N#Cc1cccc(C(C#N)c2ccc(Cl)cc2F)n1` (centres undefined), with 7.99% (inactive); and `N#Cc1ccc(C(C#N)c2ccc(Cl)cc2)nc1` (centres undefined), with 5.84% (inactive). Turning to `N#CC(c1ccc(Cl)cc1)c1cccc(Cl)n1` (centres undefined), the AC35 in experiment [2] was 33.5 µM.

On to `N#CC(c1cccc(Cl)n1)c1ccccc1OC(F)(F)F` (centres undefined), for which the activity change, negative = inhibition in experiment [1] was -0.322% (inactive). On the same count and under the same terms, then `CCCC(C#N)c1ccc(Cl)cc1` (centres undefined), with -9% (inactive); and `N#CC(c1ccc(Cl)cc1)c1ccc(C(F)(F)F)c(Cl)n1` (centres undefined), with -1.44% (inactive).

Consider `N#Cc1ccc(C(C#N)c2ccc(Cl)cc2Cl)nc1` (centres undefined), for which the activity change, negative = inhibition in experiment [1] was 4.54% (inactive). The same measure, in the same setting: then `CC(C)CC(C#N)c1ccc(Cl)cc1` (centres undefined), with 3.56% (inactive); and `N#CC(c1ccc(Cl)cc1Cl)c1ncccc1Cl` (centres undefined), with 13% (inactive). In the case of `N#CC(c1ccc(F)cc1)c1cccc(C(F)(F)F)n1` (centres undefined), the AC35 in experiment [2] is 44.8 µM. With `N#CC(c1ccc(C(F)(F)F)c(Cl)n1)c1ccc(Cl)cc1F` (centres undefined), the activity change, negative = inhibition in experiment [1] is 2.37% (inactive). Same read-out and setting: then `COc1cccc(C(C#N)c2ccc(F)cc2)n1` (centres undefined), with 9.45% (inactive); and `N#Cc1cccc(C(C#N)c2ccccc2OC(F)(F)F)n1` (centres undefined), with 4.22% (inactive). Regarding `N#CC(c1ccc(Cl)cc1)c1cccc(C(F)(F)F)n1` (centres undefined), the AC35 in experiment [2] is 16.8 µM. Turning to `N#CC(c1ccc(C(F)(F)F)cc1)c1cccc(Cl)n1` (centres undefined), the activity change, negative = inhibition in experiment [1] is 17.5% (inactive).

For the molecule `N#CC(c1ccc(C(F)(F)F)c(Cl)n1)c1ccc(Cl)cc1Cl` (centres undefined), in experiment [2], the AC35 is > 50 µM (inactive). With `N#CC(c1ccc(C(F)(F)F)c(Cl)n1)c1ccccc1OC(F)(F)F` (centres undefined), in experiment [1], the activity change, negative = inhibition is -1.95% (inactive). The same measure, in the same setting: then `N#CC(c1ccc(Cl)cc1)c1ccc(Cl)cn1` (centres undefined), with -3.9% (inactive); and `CCCCC(C#N)c1ccc(Cl)cc1Cl` (centres undefined), with 14.9% (inactive).

Turning to `Cc1cccc(C(C#N)c2ccc(Cl)cc2)n1` (centres undefined), the activity change, negative = inhibition in experiment [1] was 14% (inactive). The same measure, in the same setting: then `N#CC(c1cccc(C(F)(F)F)n1)c1ccc(Cl)cc1F` (centres undefined), with -4.42% (inactive).

In the case of `CCCCC(C#N)c1ccc(F)cc1` (centres undefined), the activity change, negative = inhibition in experiment [1] was 8.04% (inactive). The same measure, in the same setting: then `N#CC(c1ccc(C(F)(F)F)cc1)c1ccc(C(F)(F)F)c(Cl)n1` (centres undefined), with 20.8% (inactive). Still for that read-out and setting: then `N#Cc1cccc(C(C#N)c2ccc(Cl)cc2)n1` (centres undefined), with 3.83% (inactive); and `Cc1ccc(C(C#N)c2ccccc2OC(F)(F)F)nc1C#N` (centres undefined), with 9.74% (inactive); and `N#CC(c1ccc(Cl)cc1)c1ccc(C(F)(F)F)cn1` (centres undefined), with 8.01% (inactive).

Turning to `N#CC(CC1CC1)c1ccc(Cl)cc1` (centres undefined), the activity change, negative = inhibition in experiment [1] is 3.25% (inactive). Consider `CCCCC(C#N)c1ccc(Cl)cc1` (centres undefined), for which the activity change, negative = inhibition in experiment [1] is -10.7% (inactive). With `N#Cc1cccc(C(C#N)c2ccc(Cl)cc2Cl)n1` (centres undefined), the activity change, negative = inhibition in experiment [1] is -0.74% (inactive). On the same count and under the same terms, then `CCCCC(C#N)c1ccc(C(F)(F)F)cc1` (centres undefined), with 16.2% (inactive); and `Cc1ccc(C(C#N)c2ccc(F)cc2)nc1C#N` (centres undefined), with 4.87% (inactive); and `CC(C#N)(c1ccc(Cl)cc1)c1ccc(C(F)(F)F)cn1` (centres undefined), with 9.6% (inactive). `Cc1ccc(C(C#N)c2ccc(Cl)cc2)nc1` (centres undefined): the activity change, negative = inhibition in experiment [1] was 7.58% (inactive). In the case of `CCCCC(C#N)c1ccccc1OC(F)(F)F` (centres undefined), the activity change, negative = inhibition in experiment [1] is -1.21% (inactive).

In the case of `N#CC(c1ccc(C(F)(F)F)cc1)c1cccc(C(F)(F)F)n1` (centres undefined), in experiment [1], the activity change, negative = inhibition is 20.5% (inactive). The same measure, in the same setting: then `CCCCC(C#N)c1ccc(Cl)cc1F` (centres undefined), with 15.6% (inactive); and `Cc1ccc(C(C#N)c2ccc(Cl)cc2)nc1C#N` (centres undefined), with 5.29% (inactive).

For the origin of these results see PubChem BioAssay AID624020 (Broad Institute, 2012).
